Laboratory results published in ChEMBL document CHEMBL1781920, “Synthesis and antimicrobial activity of some new 4-hetarylpyrazole and furo[2,3-c]pyrazole derivatives” (2011).
In brackets after ≈: the same amount, converted by molar mass.

What was measured:
Type in all cases: functional
Bacillus subtilis [1] = experiment: Antibacterial activity against Bacillus subtilis ATCC 6633 after 24 hrs by serial dilution method; conditions: ATCC 6633, 24 h
Outline: (§1)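 Broth microdilution in Mueller–Hinton broth, run only for compounds giving zones >14 mm in the disk test. DMF stocks were diluted twofold from 500 to 3.125, and about 10⁶ CFU/mL bacteria were added per well. Sealed plates were kept at 37 °C for 24 h in a humid chamber. MIC was taken as the lowest concentration without visible turbidity.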

Bacillus thuringiensis [2] = experiment: Antibacterial activity against Bacillus thuringiensis ATCC 6051 at 1 mg/ml after 24 hrs by agar-diffusion method; conditions: ATCC 6051, 24 h, read-out: IZ
Outline: (§2)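 Agar disk diffusion on nutrient agar seeded with about 10⁶ CFU/mL of the test bacterium. Filter-paper disks were impregnated with compound in DMF at 1 mg/mL, two disks per plate, in triplicate. DMF alone served as control. Plates were incubated at 37 °C for 24 h, and the mean inhibition-zone diameter was recorded in mm.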

Fusarium oxysporum [3] = experiment: Antifungal activity against Fusarium oxysporum ATCC 16417 at 1 mg/ml after 48 hrs by agar-diffusion method; conditions: ATCC 16417, 48 h, read-out: IZ
Outline: (§3)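 Fungi were seeded at 10⁴ CFU/mL onto nutrient agar plates. Filter-paper disks carried compound dissolved in DMF at 1 mg/mL, two disks per plate, in triplicate, with a DMF-only control. After 48 h incubation at 37 °C, the average diameter of the growth-inhibition zone was read in mm.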

Pseudomonas aeruginosa [4] = experiment: Antibacterial activity against Pseudomonas aeruginosa ATCC 27853 after 24 hrs by serial dilution method; conditions: ATCC 27853, 24 h; outline: as §1
Bacillus subtilis [5] = experiment: Antibacterial activity against Bacillus subtilis ATCC 6633 at 1 mg/ml after 24 hrs by agar-diffusion method; conditions: ATCC 6633, 24 h, read-out: IZ; outline: as §2
Botrytis fabae [6] = experiment: Antifungal activity against Botrytis fabae ATCC 14862 at 1 mg/ml after 48 hrs by agar-diffusion method; conditions: ATCC 14862, 48 h, read-out: IZ; outline: as §3
Botrytis fabae [7] = experiment: Antifungal activity against Botrytis fabae ATCC 14862 after 48 hrs by serial dilution method; conditions: ATCC 14862, 48 h
Outline: (§4)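 MICs were measured by microdilution in Sabouraud liquid medium, for compounds with disk zones >14 mm. DMF stocks were serially diluted twofold across 500–3.125. Sealed plates were incubated at 37 °C for 48 h in a humid chamber. The lowest concentration with no visible turbidity was recorded as the MIC.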

Escherichia coli [8] = experiment: Antibacterial activity against Escherichia coli ATCC 14169 at 1 mg/ml after 24 hrs by agar-diffusion method; conditions: ATCC 14169, 24 h, read-out: IZ; outline: as §2
Bacillus thuringiensis [9] = experiment: Antibacterial activity against Bacillus thuringiensis ATCC 6051 after 24 hrs by serial dilution method; conditions: ATCC 6051, 24 h; outline: as §1
Pseudomonas aeruginosa [10] = experiment: Antibacterial activity against Pseudomonas aeruginosa ATCC 27853 at 1 mg/ml after 24 hrs by agar-diffusion method; conditions: ATCC 27853, 24 h, read-out: IZ; outline: as §2
Fusarium oxysporum [11] = experiment: Antifungal activity against Fusarium oxysporum ATCC 16417 after 48 hrs by serial dilution method; conditions: ATCC 16417, 48 h; outline: as §4
Escherichia coli [12] = experiment: Antibacterial activity against Escherichia coli ATCC 14169 after 24 hrs by serial dilution method; conditions: ATCC 14169, 24 h; outline: as §1
Bacillus thuringiensis [13] = experiment: Antibacterial activity against Bacillus thuringiensis ATCC 6051 after 24 hrs by serial dilution method relative to chloramphenicol
Bacillus subtilis [14] = experiment: Antibacterial activity against Bacillus subtilis ATCC 6633 after 24 hrs by serial dilution method relative to chloramphenicol

SMILES | MIC (Bacillus subtilis [1]) [µg/mL] | zone of inhibition at 1000 µg/mL (Bacillus thuringiensis [2]) [mm] | zone of inhibition at 1000 µg/mL (Fusarium oxysporum [3]) [mm] | MIC (Pseudomonas aeruginosa [4]) [µg/mL] | zone of inhibition at 1000 µg/mL (Bacillus subtilis [5]) [mm] | zone of inhibition at 1000 µg/mL (Botrytis fabae [6]) [mm] | MIC (Botrytis fabae [7]) [µg/mL] | zone of inhibition at 1000 µg/mL (Escherichia coli [8]) [mm] | MIC (Bacillus thuringiensis [9]) [µg/mL] | zone of inhibition at 1000 µg/mL (Pseudomonas aeruginosa [10]) [mm] | MIC (Fusarium oxysporum [11]) [µg/mL] | MIC (Escherichia coli [12]) [µg/mL] | Activity (Bacillus thuringiensis [13]) [%] | Activity (Bacillus subtilis [14]) [%]
Cc1nn(-c2ccccc2)c2c1/C(=N/c1ccccn1)CO2 | 25 (≈ 86.1 µM) | 25 | 16 | 6.25 (≈ 21.5 µM) | 26 | 20 | 50 (≈ 172 µM) | 38 | 25 (≈ 86.1 µM) | 15 | 100 (≈ 344 µM) | 6.25 (≈ 21.5 µM) |  | 
Cc1nn(-c2ccccc2)c2c1/C(=N/c1nnc[nH]1)CO2 | 6.25 (≈ 22.3 µM) | 38 | 15 | 100 (≈ 357 µM) | 38 | 19 | 50 (≈ 178 µM) | 15 | 6.25 (≈ 22.3 µM) | 16 | 100 (≈ 357 µM) | 100 (≈ 357 µM) |  | 
Cc1nn(-c2ccccc2)c2c1/C(=N/c1nc3ccccc3[nH]1)CO2 | 3.12 (≈ 9.49 µM) | 37 | 14 | 50 (≈ 152 µM) | 44 | 37 | 6.25 (≈ 19 µM) | 19 | 6.25 (≈ 19 µM) | 20 | 6.25 (≈ 19 µM) | 50 (≈ 152 µM) |  | 
Cc1[nH]n(-c2ccccc2)c(=O)c1C(=O)CN1CCCCC1 | 3.12 (≈ 10.4 µM) | 38 | 14 | 100 (≈ 334 µM) | 43 | 31 | 12.5 (≈ 41.8 µM) | 19 | 6.25 (≈ 20.9 µM) | 16 | 100 (≈ 334 µM) | 50 (≈ 167 µM) |  | 
Cc1[nH]n(-c2ccccc2)c(=O)c1C(=O)c1cc2ccccc2o1 | 6.25 (≈ 19.6 µM) | 37 | 26 | 12.5 (≈ 39.3 µM) | 38 | 19 | 50 (≈ 157 µM) | 15 | 6.25 (≈ 19.6 µM) | 33 | 25 (≈ 78.5 µM) | 100 (≈ 314 µM) | 50 | 50
Cc1[nH]n(-c2ccccc2)c(=O)c1C(=O)c1oc2ccccc2c1C | 6.25 (≈ 18.8 µM) | 37 | 15 | 50 (≈ 150 µM) | 37 | 15 | 100 (≈ 301 µM) | 27 | 6.25 (≈ 18.8 µM) | 19 | 100 (≈ 301 µM) | 25 (≈ 75.2 µM) | 50 | 50
CC(=O)c1cc(-c2c(C)[nH]n(-c3ccccc3)c2=O)oc1C | 3.12 (≈ 10.5 µM) | 37 | 20 | 50 (≈ 169 µM) | 42 | 26 | 25 (≈ 84.4 µM) | 15 | 6.25 (≈ 21.1 µM) | 18 | 50 (≈ 169 µM) | 100 (≈ 337 µM) |  | 
Cc1[nH]n(-c2ccccc2)c(=O)c1C1=Nc2ccccc2OC1 | 50 (≈ 164 µM) | 19 | 15 | 100 (≈ 328 µM) | 20 | 15 | 100 (≈ 328 µM) | 19 | 50 (≈ 164 µM) | 15 | 100 (≈ 328 µM) | 50 (≈ 164 µM) |  | 
Cc1[nH]n(-c2ccccc2)c(=O)c1C(=O)CN1CCOCC1 | 12.5 (≈ 41.5 µM) | 38 | 19 | 50 (≈ 166 µM) | 32 | 19 | 50 (≈ 166 µM) | 16 | 6.25 (≈ 20.7 µM) | 20 | 50 (≈ 166 µM) | 100 (≈ 332 µM) |  | 
Cc1[nH]n(-c2ccccc2)c(=O)c1C1=Nc2ccccc2NC1 | 50 (≈ 164 µM) | 15 | 15 | 50 (≈ 164 µM) | 19 | 20 | 50 (≈ 164 µM) | 15 | 100 (≈ 329 µM) | 19 | 100 (≈ 329 µM) | 100 (≈ 329 µM) |  | 
Cc1[nH]n(-c2ccccc2)c(=O)c1C1=Nc2ccccc2SC1 | 100 (≈ 311 µM) | 15 | 15 | 100 (≈ 311 µM) | 15 | 19 | 50 (≈ 156 µM) | 15 | 100 (≈ 311 µM) | 16 | 100 (≈ 311 µM) | 100 (≈ 311 µM) |  | 
CC(=O)OCC1=C(C(=O)O)N2C(=O)[C@@H](NC(=O)Cc3cccs3)[C@H]2SC1 [CEPHALOTHIN] | 6.25 (≈ 15.8 µM) | 37 |  | 6.25 (≈ 15.8 µM) | 36 |  |  | 38 | 6.25 (≈ 15.8 µM) | 37 |  | 6.25 (≈ 15.8 µM) |  | 
O=C(N[C@H](CO)[C@H](O)c1ccc([N+](=O)[O-])cc1)C(Cl)Cl [CHLORAMPHENICOL] | 3.12 (≈ 9.67 µM) | 44 |  | 6.25 (≈ 19.3 µM) | 42 |  |  | 37 | 3.12 (≈ 9.67 µM) | 38 |  | 6.25 (≈ 19.3 µM) |  | 
C[C@@H]1C[C@@H]([C@H](O)CC2CC(=O)NC(=O)C2)C(=O)[C@@H](C)C1 [CYCLOHEXIMIDE] |  |  | 43 |  |  | 42 | 3.12 (≈ 11.1 µM) |  |  |  | 3.12 (≈ 11.1 µM) |  |  | 
